Entries after “also recorded” stand apart in the source; their conditions may differ.
Experiments:
[1] = type: in vivo; conditions: human, plasma, oral
AKT3 = conditions: cited from earlier work
ROCK I = conditions: cited from earlier work
p-MLC2 in tumor biopsies = test: p-MLC2 in paired tumor biopsies by immunohistochemistry; type: in vivo, human; conditions: 180 mg dose level, 5 paired biopsies
In short: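 Fresh tumor biopsies were taken before and after treatment at 180 mg. Four-μm sections were heated at 60 °C for 20 min and retrieved in Tris pH 9 at 110 °C for 6 min. Staining used primary antibody 40 min at RT, biotinylated secondary 1:200, ABC-HRP amplification, VIP substrate and hematoxylin counterstain. Positive-cell detection used intensity scores 0–3, with a random-trees classifier separating tumor from stroma.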

AKT2 = conditions: cited from earlier work
advanced solid tumors = test: Clinical efficacy; type: in vivo, human; conditions: all dose levels
In short: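 Patients with metastatic solid tumors who had already received standard-of-care treatment took oral test compound three days a week (Mon-Wed-Fri) in 28-day cycles. Cohorts received flat doses from 5 to 300 mg, and one further cohort used intra-patient escalation from 120 to 180 to 240 mg.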

[2] = tested on: p-cofilin in tumor biopsies; test: p-cofilin in pre- and post-treatment tumor biopsies, Protein Simple WES assay; type: in vivo, human; conditions: 8 pre- and post-treatment biopsies
In short: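 Tumor biopsies were taken pre-dose and 24 h post-dose (cycle 1 day 15 or cycle 2 day 1) at 180 mg given thrice weekly. Phospho- and total cofilin were measured by capillary immunoassay (WES), normalized to GAPDH, and quantified as the area under the chemiluminescence peak. Phospho-cofilin was expressed as percent of pre-dose level.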

[3] = tested on: patients with solid tumors; test: First-in-human phase I dose escalation: safety and tolerability; type: in vivo
In short: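 The design was a rolling-six dose escalation across 5–300 mg in 8 cohorts, starting with a single run-in dose 7 days before cycle 1. Dosing was oral, Mon-Wed-Fri, in 28-day cycles. An added cohort escalated within each patient: one week at 120 mg, then 180 mg, then 240 mg during cycle 1. Toxicity was assessed weekly. Patients with hypertension on medication or abnormal fasting glucose were excluded.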

ROCK 2 = conditions: cited from earlier work
AKT1 = conditions: cited from earlier work
[4] = tested on: p-GSK3β in platelet-rich plasma; test: p-GSK3β; type: in vivo, human
In short: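 Blood was sampled at baseline and at 2, 6, 24 and 48 h after the run-in dose and after the cycle 2, day 1 dose. Platelet-rich plasma was prepared, and GSK3β Ser9 phosphorylation was measured by MSD electrochemiluminescent immunoassay. Results were expressed as percent of baseline, normalized to total GSK3β, and compared with predose by Dunnett's test.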

[5] = Cohort 9 120-180-240 mg (n=7), grade 1

With `NC[C@@](O)(c1ccc(Cl)cc1)c1ccc(-c2cn[nH]c2)cc1` [AT13148] the half-life [1] was 864 to 1930 min, the AUC ([1]; 180 mg) was 13.4 µM·h and the Cmax ([1]; 180 mg) was 383 nM. For the same molecule, the IC50 (AKT3) was 50 nM, the IC50 (ROCK I) was 6 nM and the “paired biopsies with reduction of p-MLC2 (H scores) post-treatment” value (p-MLC2 in tumor biopsies) was 1/5. The IC50 (AKT2) was 402 nM, the tumor response (advanced solid tumors) was “No complete or partial responses; also recorded: no clinical responses” and the “post-treatment biopsies showing a reduction of p-cofilin” value ([2]; 180 mg dose level) was 5/8. The “post-treatment biopsies with ≥50% (>50%) reduction of p-cofilin” value ([2]; 180 mg thrice a week) was 3/8, the dose-limiting toxicity ([3]; 180 mg) was “skin rash; also recorded: maculopapular rash” and the dose-limiting toxicities ([3]; 240 mg) was “pneumonitis and elevated liver enzymes; also recorded: elevated transaminases and pneumonitis”. The dose-limiting toxicity ([3]; 300 mg) was “hypotension”, the “most common (treatment related) side effects” value ([3]; 5 - 300 mg) was “fatigue, nausea, headaches and hypotension; also recorded: hypotension, nausea, headache and fatigue” and the “Anorexia, No. subjects” value ([3]; Cohort 1 5 mg (n=4), grade 1) was 1. The “Nausea, No. subjects” value ([3]; Cohort 1 5 mg (n=4), grade 1) was 1, the “Fatigue, No. subjects” value ([3]; Cohort 1 5 mg (n=4), grade 2) was 1 and the “Hypotension, No. subjects” value ([3]; Cohort 2 10 mg (n=5), grade 1) was 1. The “Flushing, No. subjects” value ([3]; Cohort 8 300 mg (n=5), grade 1) was 1, the “Headache, No. subjects” value ([3]; Cohort 8 300 mg (n=5), grade 1) was 3 and the “Nausea, No. subjects” value ([3]; Cohort 8 300 mg (n=5), grade 1) was 2. The “Vomiting, No. subjects” value ([3]; Cohort 8 300 mg (n=5), grade 1) was 1, the “Anorexia, No. subjects” value [3, 5] was 2 and the “Diarrhea, No. subjects” value [3, 5] was 2. The “Fatigue, No. subjects” value [3, 5] was 2, the “Hypotension, No. subjects” value [3, 5] was 2 and the “Nausea, No. subjects” value [3, 5] was 4. The “Vomiting, No. subjects” value [3, 5] was 1, the “Fatigue, No. subjects” value ([3]; Cohort 9 120-180-240 mg (n=7), grade 2) was 2 and the DLTs reported ([3]; Cohort 9 intra-patient dose escalation 120-180-240 mg) was “two DLTs (grade 3 pneumonitis at 240 mg and grade 3 rash at 180 mg)”. For the same molecule, the “Anorexia, Total No. subjects” value ([3]; all cohorts (n = 51)) was 7 (13.7%), the “Diarrhea, Total No. subjects” value ([3]; all cohorts (n = 51)) was 7 (13.7%) and the “Fatigue, Total No. subjects” value ([3]; all cohorts (n = 51)) was 9 (17.6%). The “Flushing, Total No. subjects” value ([3]; all cohorts (n = 51)) was 6 (11.8%), the “Headache, Total No. subjects” value ([3]; all cohorts (n = 51)) was 12 (23.5%) and the “Hypotension, Total No. subjects” value ([3]; all cohorts (n = 51)) was 20 (39.2%). The “Nausea, Total No. subjects” value ([3]; all cohorts (n = 51)) was 15 (29.4%), the “Vomiting, Total No. subjects” value ([3]; all cohorts (n = 51)) was 7 (13.7%) and the dose-limiting toxicities ([3]; dose doubling from 5 - 160 mg) was “no dose-limiting toxicities reported”. The “time of occurrence of hypotension after dosing” value ([3]; in vivo) was at most 8 h, the maximally tolerated dose ([3]; orally on days 1, 3 and 5 of each week, 28-day cycles) was 180 mg and the IC50 (ROCK 2) was 4 nM. For the same molecule, the IC50 (AKT1) was 38 nM, the “change of p-GSK3β levels in platelet-rich plasma vs predose” value ([4]; 300 mg, 2 - 6 hrs (legend: 2 - 24 hrs) after treatment, Dunnett's test) was “statistically significant reduction; also recorded: reduced; also recorded: transient reduction” and the “change of p-GSK3β levels in platelet-rich plasma vs predose” value ([4]; doses lower than 300 mg) was “not significant”.

From PMC7611345 (Clinical cancer research : an official journal of the …, 2020)
